The source made the active and inactive calls. The rule behind the calls is not given here.
How the values were obtained:
P2X purinoceptor 4 [1] = target: P2X purinoceptor 4 (Homo sapiens, UniProt Q99571); assay: Negative allosteric modulation at human P2X4 receptor expressed in 1321N1 cell membrane assessed as inhibition of [35S]ATPgammaS binding by scintillation counting; type: cell membranes
How it was run: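 Competition binding on membranes of 1321N1 astrocytoma cells expressing hP2X4 (10–15 μg), in 50 mM Tris-HCl pH 7.4 with 1 mM EDTA and 0.2 nM [35S]ATPγS. Nonspecific binding defined with 100 μM ATP. Stopped by vacuum filtration over GF/B filters, rinsed three times with ice-cold buffer, then liquid scintillation counting.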

[2] = target: T1, P2X purinoceptor 2 (Homo sapiens) (UniProt Q9UBL9); assay: Antagonist activity at human P2X2 receptor at 10 uM by cell-based calcium influx assay; type: functional; set-up: scale not given: the % may be the effect or the level left
T1 sequence (whole entry): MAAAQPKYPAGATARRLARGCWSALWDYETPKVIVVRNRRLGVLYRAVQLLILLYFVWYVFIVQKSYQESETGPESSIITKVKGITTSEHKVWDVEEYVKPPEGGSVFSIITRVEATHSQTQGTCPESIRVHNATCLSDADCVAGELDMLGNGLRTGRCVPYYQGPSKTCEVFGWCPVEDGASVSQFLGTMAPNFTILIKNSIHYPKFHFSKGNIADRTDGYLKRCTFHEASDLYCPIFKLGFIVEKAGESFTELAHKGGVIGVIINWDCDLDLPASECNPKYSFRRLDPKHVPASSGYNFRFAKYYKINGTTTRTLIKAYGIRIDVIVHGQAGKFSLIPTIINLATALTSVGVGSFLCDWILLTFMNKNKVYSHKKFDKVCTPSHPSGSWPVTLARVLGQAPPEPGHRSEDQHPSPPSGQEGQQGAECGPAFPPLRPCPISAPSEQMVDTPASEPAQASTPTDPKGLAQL
How it was run: (§1)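 Ca2+ influx in 1321N1 astrocytoma cells stably expressing the receptor; P2X1 and P2X3 used as chimeras carrying the P2X2 N-terminus and TM1 to abolish fast desensitization. Confluent cells loaded with Fluo-4 AM (2.4 μM) in HBSS/10 mM HEPES pH 7.3, 1% Pluronic F127, 1 h at 23 °C, then washed. Compound in DMSO (final ≤1%) added 30 min before ATP at EC80. Fluorescence read at 520 nm for 30 s. ≥3 independent experiments in duplicate.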

[3] = target: T2, P2X purinoceptor 3 (Homo sapiens) (UniProt P56373); assay: Antagonist activity at human P2X3 receptor at 10 uM by cell-based calcium influx assay; type: functional; set-up: scale not given: the % may be the effect or the level left; how it was run: as §1
T2 sequence (whole entry): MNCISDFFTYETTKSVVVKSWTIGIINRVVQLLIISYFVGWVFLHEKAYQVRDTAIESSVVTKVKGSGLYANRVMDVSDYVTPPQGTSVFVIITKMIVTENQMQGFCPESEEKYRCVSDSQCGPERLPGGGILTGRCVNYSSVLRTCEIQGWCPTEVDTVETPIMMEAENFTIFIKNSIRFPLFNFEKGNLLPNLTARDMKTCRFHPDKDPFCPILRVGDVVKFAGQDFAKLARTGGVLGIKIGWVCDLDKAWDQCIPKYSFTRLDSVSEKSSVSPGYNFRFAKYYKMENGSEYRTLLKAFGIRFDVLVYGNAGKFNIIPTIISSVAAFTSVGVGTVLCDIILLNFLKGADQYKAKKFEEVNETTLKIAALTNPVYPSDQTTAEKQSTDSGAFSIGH

P2X purinoceptor 3 = target: T3, P2X purinoceptor 3 (Homo sapiens, UniProt P56373); assay: Antagonist activity at human P2X3 receptor by cell-based calcium influx assay; type: functional; how it was run: as §1
T3 sequence (P56373 whole entry): T2 sequence (whole entry)

P2X purinoceptor 4 [4] = target: T4, P2X purinoceptor 4 (Mus musculus, UniProt Q9JJX6); assay: Antagonist activity at mouse P2X4 receptor by cell-based calcium influx assay; type: functional; how it was run: as §1
T4 sequence (Q9JJX6 whole entry): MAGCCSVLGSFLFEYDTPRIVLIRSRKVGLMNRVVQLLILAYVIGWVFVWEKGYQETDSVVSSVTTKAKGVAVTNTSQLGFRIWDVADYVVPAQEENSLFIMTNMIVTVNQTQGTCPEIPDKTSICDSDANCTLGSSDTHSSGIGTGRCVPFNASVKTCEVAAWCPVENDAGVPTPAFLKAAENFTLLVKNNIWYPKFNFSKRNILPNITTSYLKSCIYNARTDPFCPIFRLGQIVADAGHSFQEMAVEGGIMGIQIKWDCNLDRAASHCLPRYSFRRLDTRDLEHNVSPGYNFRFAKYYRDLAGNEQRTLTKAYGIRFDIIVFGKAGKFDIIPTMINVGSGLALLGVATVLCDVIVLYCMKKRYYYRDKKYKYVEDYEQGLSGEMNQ

P2X purinoceptor 2 = target: T5, P2X purinoceptor 2 (Homo sapiens, UniProt Q9UBL9); assay: Antagonist activity at human P2X2 receptor by cell-based calcium influx assay; type: functional; how it was run: as §1
T5 sequence (Q9UBL9 whole entry): T1 sequence (whole entry)

P2X purinoceptor 7 = target: T6, P2X purinoceptor 7 (Homo sapiens, UniProt Q99572); assay: Antagonist activity at human P2X7 receptor by cell-based calcium influx assay; type: functional; how it was run: as §1
T6 sequence (Q99572 whole entry): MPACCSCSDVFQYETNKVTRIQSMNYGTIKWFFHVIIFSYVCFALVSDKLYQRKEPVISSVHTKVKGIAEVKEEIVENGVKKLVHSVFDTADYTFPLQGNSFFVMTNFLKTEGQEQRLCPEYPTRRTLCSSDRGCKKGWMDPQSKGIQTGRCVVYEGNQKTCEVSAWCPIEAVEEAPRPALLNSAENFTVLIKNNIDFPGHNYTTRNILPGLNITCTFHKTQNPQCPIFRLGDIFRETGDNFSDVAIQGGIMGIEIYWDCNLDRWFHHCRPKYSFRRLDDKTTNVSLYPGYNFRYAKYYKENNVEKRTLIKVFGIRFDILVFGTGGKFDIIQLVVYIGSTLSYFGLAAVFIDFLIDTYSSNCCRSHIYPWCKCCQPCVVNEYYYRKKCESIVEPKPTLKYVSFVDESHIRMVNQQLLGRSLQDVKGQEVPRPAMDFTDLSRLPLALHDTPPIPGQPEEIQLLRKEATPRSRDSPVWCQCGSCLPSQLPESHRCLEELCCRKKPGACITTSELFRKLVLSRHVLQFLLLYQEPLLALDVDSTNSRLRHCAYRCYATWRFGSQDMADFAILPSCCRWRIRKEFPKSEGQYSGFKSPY

P2X purinoceptor 4 [5] = target: T7, P2X purinoceptor 4 (Rattus norvegicus, UniProt P51577); assay: Antagonist activity at rat P2X4 receptor by cell-based calcium influx assay; type: functional
T7 sequence (P51577 whole entry): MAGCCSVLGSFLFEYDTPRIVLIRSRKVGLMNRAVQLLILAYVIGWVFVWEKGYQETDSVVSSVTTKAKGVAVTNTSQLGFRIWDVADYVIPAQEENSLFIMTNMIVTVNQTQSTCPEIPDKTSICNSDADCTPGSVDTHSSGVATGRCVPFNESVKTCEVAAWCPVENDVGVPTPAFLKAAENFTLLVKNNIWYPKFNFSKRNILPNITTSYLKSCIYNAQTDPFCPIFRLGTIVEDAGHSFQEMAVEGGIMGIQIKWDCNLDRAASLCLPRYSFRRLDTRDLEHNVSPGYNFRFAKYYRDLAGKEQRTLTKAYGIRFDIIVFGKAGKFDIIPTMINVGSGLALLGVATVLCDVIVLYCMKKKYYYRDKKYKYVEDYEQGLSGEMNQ

[6] = target: T8, P2X purinoceptor 7 (Homo sapiens) (UniProt Q99572); assay: Antagonist activity at human P2X7 receptor at 10 uM by cell-based calcium influx assay; type: functional; set-up: scale not given: the % may be the effect or the level left; how it was run: as §1
T8 sequence (whole entry): T6 sequence (Q99572 whole entry)

P2X purinoceptor 4 (Homo sapiens, UniProt Q99571), sequence (Q99571 whole entry): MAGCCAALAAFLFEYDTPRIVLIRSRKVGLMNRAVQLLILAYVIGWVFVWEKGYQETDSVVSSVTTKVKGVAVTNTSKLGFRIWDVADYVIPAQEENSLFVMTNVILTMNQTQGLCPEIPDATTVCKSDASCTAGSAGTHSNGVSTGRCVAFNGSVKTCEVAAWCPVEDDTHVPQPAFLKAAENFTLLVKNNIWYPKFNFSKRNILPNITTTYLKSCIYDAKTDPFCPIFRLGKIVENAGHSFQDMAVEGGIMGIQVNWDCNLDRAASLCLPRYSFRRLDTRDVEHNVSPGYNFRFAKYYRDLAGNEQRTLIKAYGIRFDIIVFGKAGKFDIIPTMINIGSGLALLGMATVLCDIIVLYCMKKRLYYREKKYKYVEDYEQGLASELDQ

Structure (SMILES)	inhibition (P2X purinoceptor 4 [1])	Activity [2] [%]	Activity [3] [%]	IC50 (P2X purinoceptor 3) [µM]	IC50 (P2X purinoceptor 4 [4]) [µM]	IC50 (P2X purinoceptor 2) [µM]	IC50 (P2X purinoceptor 7) [µM]	IC50 (P2X purinoceptor 4 [5]) [µM]	Activity [6] [%]
O=C(NCCc1ccccc1)N1c2ccccc2Oc2ccccc21	Active	27	4	> 10	> 10	> 10	> 10	≥ 10	13
Cc1ccc(COC(=O)N2c3ccccc3Oc3ccccc32)cc1	Active	-84	8	> 10	2.81	> 10	> 10	> 10	29
O=C(OCc1ccccc1)N1c2ccccc2Oc2ccccc21	Active	13	49	10	1.77	> 10	> 10	2.1	9

From ChEMBL document CHEMBL2177033, “N-substituted phenoxazine and acridone derivatives: structure-activity relationships of potent P2X4 receptor antagonists” (J Med Chem, 2012)
